# Assay outcomes as filed in PubChem.
# A selection: hits, their analogues and other compounds. The true share with any hit is near 1.2%.
# Diaphorase act = compounds boosting diaphorase resazurin reduction – biochemical, uHTS, resorufin fluorescence, counter-screen for diaphorase-coupled primary assays, primary screen; Diaphorase/resazurin coupled assay, 16 min; active compounds read high; 1 = vehicle wells, 0 = NADH-free wells; activation factor at 20 µM; 190,000 compounds, 0.005% hits; AID 1229, 2008;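 active = diaphorase activity raised at least twofold by the compound at 20 µM; inactive = activation factor below 2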
#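 Material: Purified diaphorase enzyme from Clostridium kluyveri | Buffer or medium: 50 mM HEPES pH 7.4 with 4.542 mM MgCl2, 0.005% Tween 20 | Times: 16 min enzyme reaction, ambient temperature | Signal: Red resorufin fluorescence at 544/590 nm excitation/emission | Measure: Increased resorufin signal from activators or reducing compounds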
# G6PDH counter = L. mesenteroides G6PDH inhibitors, counter-screen for G6PDH-coupled screening assays, biochemical, Leuconostoc mesenteroides enzyme. glucose-6-phosphate dehydrogenase [Leuconostoc mesenteroides]. Purified L. mesenteroides G6PDH, diaphorase/resazurin coupled fluorescence, 45 min. inhibition, % at 5 µM. 200,000 compounds, 0.12% hits. AID 1020, 2008; in the data active = inhibition above about 50%
# Diaph inh CS = diaphorase inhibitors and chemical oxidizers, primary screen, counter-screen for diaphorase-coupled primary assays, biochemical, uHTS, resorufin fluorescence | 190,000 compounds, 0.69% hits | AID 1217, 2008 | diaphorase resazurin-to-resorufin fluorescence, NADH, 16 min; bacterial (C. kluyveri) enzyme, not human | inhibition, % at 20 µM;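 active = primary screen inhibition at 20 µM above a set limit, cut at about 50% in these data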;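 also: plate controls were DMSO with full reaction for no effect and wells lacking NADH for full effect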
#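 Assay system – diaphorase enzyme from Clostridium kluyveri · Amount – diaphorase 0.14 U/mL (working solution) · Times – reaction incubation of 16 min at room temperature · Controls – No-NADH positive control and DMSO neutral control · Signal – resorufin fluorescence 544/590 nm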
# HKDC1 inhibitor = HKDC1 hexokinase inhibitors, primary screen, biochemical, fluorescence, uHTS. recombinant HKDC1, G6PDH/diaphorase resazurin coupled fluorescence. 340,000 compounds, 0.16% hits. inhibition, % at 20 µM. Q2TB90;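 active = inhibition above about 35% when tested at 20 µM, limit read from the data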;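 also: plate controls were DMSO wells with enzyme for no effect and DMSO wells lacking enzyme for full effect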
# Target sequence (Q2TB90 whole entry, looked up): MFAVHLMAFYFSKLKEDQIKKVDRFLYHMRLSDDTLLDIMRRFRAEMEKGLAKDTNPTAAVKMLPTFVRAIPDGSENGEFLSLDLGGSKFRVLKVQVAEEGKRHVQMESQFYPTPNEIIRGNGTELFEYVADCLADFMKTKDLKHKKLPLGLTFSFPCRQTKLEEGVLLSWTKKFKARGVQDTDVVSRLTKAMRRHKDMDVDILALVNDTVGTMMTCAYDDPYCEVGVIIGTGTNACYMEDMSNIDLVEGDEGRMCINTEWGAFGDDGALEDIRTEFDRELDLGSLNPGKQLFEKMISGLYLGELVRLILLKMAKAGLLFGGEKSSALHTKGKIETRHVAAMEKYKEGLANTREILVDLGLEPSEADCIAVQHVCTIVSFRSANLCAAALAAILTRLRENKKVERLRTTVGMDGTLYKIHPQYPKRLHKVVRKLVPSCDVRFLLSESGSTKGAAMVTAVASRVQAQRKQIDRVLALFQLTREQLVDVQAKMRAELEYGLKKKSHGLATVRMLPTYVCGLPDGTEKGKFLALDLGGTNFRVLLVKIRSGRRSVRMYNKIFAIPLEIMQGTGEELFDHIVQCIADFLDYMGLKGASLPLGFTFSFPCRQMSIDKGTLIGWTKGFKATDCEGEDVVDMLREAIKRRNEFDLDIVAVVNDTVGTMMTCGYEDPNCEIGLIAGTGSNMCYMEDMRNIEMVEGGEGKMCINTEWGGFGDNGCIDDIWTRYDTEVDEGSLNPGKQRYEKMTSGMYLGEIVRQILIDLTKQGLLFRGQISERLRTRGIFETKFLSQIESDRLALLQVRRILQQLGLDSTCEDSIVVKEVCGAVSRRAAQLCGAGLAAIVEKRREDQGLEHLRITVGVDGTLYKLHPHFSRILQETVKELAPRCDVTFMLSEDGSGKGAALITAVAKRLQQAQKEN
#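 test system = in-house recombinant HK5 (HKDC1) enzyme | amount = HKDC1 at 5 µg/mL | control set = DMSO-enzyme wells negative, buffer-substituted wells positive | compound = one dose of 20 µM, 1% DMSO | schedule = reaction time 90 min, room temperature, protected from light | technique = resorufin fluorescence at 613 nm | reagent = glucose with 1 mM ATP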
# PfG6PD inh = PfG6PD enzyme inhibitors, primary screen, biochemical, fluorescence intensity, uHTS; glucose-6-phosphate dehydrogenase-6-phosphogluconolactonase (Plasmodium falciparum 3D7); PfGluPho enzyme, NADPH resazurin-diaphorase fluorescence; inhibition, % at 20 µM; 350,000 compounds, 0.78% hits; AID 504690, 2011;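 active = inhibition reaching at least a set limit at 20 µM in the primary screen, cut at about 59% in these data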;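 also: 0% = DMSO wells with substrate and 100% = DMSO wells lacking glucose-6-phosphate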
# * marks the source's active call; other numbers are inactive results; nt = no result given.
SMILES,Diaphorase act,G6PDH counter,Diaph inh CS,HKDC1 inhibitor,PfG6PD inh
CCn1c(C)nc2cc(C(=O)NNC(=S)NC(=O)c3ccccc3)ccc21,0.5,-4,55*,-1,-5
CC[C@H](C)[C@H](NC(=O)[C@H](Cc1ccc(O)cc1)NC(=O)[C@@H](N)C(C)C)C(=O)N[C@@H](Cc1cnc[nH]1)C(=O)N1CCC[C@H]1C(=O)N[C@@H](Cc1ccccc1)C(=O)O,1,14,2,-4,-16
C=CCOc1c(Br)cc(CNc2ccc(NC(=O)C(C)C)c(OC)c2)cc1OCC,0.7,26,34,5,60*
CCOc1ccc(C(=O)NC(=S)Nc2ccc(N3CCCCC3)cc2)cc1[N+](=O)[O-],0.8,-8,20,-7,64*
NC(=S)Nc1ccc(Cl)cc1Cl,nt,nt,nt,-3,-6
COc1ccc(NC(=O)c2cc3c(COC(C)=O)cnc(C)c3oc2=Nc2cccc(C(=O)O)c2)c(OC)c1,nt,nt,nt,1,68*
O=C(NC1CCS(=O)(=O)C1)/C(=C/c1ccco1)NC(=O)c1ccccc1 (stereo unspecified),0.5,2,55*,-8,-3
COC(=O)C1=C(C)N(CCCC(=O)O)C(=O)NC1c1ccccc1OS(=O)(=O)c1ccc([N+](=O)[O-])cc1 (stereo unspecified),nt,nt,nt,6,-6
COC(=O)c1ccc2c(c1O)C(=O)c1ccccc1C2=O,0.9,53*,11,18,-18
CC1CC(=O)c2c(cc3c(-c4c(O)cc(O)c5c(O)c6c(cc45)OC(C)CC6=O)c(O)cc(O)c3c2O)O1 (stereo unspecified),0.4,18,64*,12,-22
Oc1ccc(-c2csc(-c3cccnc3)n2)cc1O,nt,nt,nt,6,-1
Cc1ccc(C)c2[nH]c(=O)c(C(c3nnnn3Cc3ccco3)N3CCc4ccccc4C3)cc12 (stereo unspecified),0.4,18,57*,1,22
N=c1c(C(=O)NCc2ccco2)cc2c(=O)n3ccccc3nc2n1Cc1ccccc1,1,7,3,-3,18
COc1ccc(-c2c(=O)n(OCc3ccccc3[N+](=O)[O-])c3ccccc3[n+]2[O-])c(OC)c1,0.5,-2,51*,-2,1
O=C(CSc1nnc(-c2ccncc2)o1)Nc1cc(F)ccc1F,nt,nt,nt,-1,-7
S=c1nc(-c2sccc2OCc2ccc(Cl)cc2Cl)[nH][nH]1,0.5,-4,54*,-4,11
COc1cc(S(=O)(=O)NC2CCCCC2C)ccc1F (stereo unspecified),nt,nt,nt,-3,-2
Cc1cccc(NCc2ccc(O)c3ncccc23)c1,0.2,36,78*,0,18
COCCN=c1scc(C)n1/N=C/C1CC2C=CC1C2 (stereo unspecified),1,4,3,14,-13
NC(=S)N=Nc1ccc(NN=C(N)N)cc1,nt,nt,nt,5,99*
O=C1Nc2ccccc2/C1=C\C(=O)c1ccccc1,nt,nt,nt,4,21
CS(=O)(=O)c1cccc(NC(=O)C2CCCN2S(=O)(=O)c2ccc(F)cc2)c1 (stereo unspecified),nt,nt,nt,-4,2
Cc1c(Cl)cccc1NC(=O)c1ncn[nH]1,nt,nt,nt,-5,12
NC(CO)C(=O)NNCc1ccc(O)c(O)c1O (stereo unspecified),0.3,31,74*,15,55
COc1ccc2c(c1)-c1nc(N)sc1CC2,0.4,43,60*,28,33
SMILES,Diaphorase act,G6PDH counter,Diaph inh CS,HKDC1 inhibitor,PfG6PD inh
S=c1[nH]cnc2scc(-c3ccccc3)c12,0.4,-14,64*,-2,1
O=C(O)CCc1nc(-c2ccccc2)c(-c2ccccc2)o1,0.2,1,80*,nt,nt
COc1ccc(C(=O)NC(=S)NNC(=O)CNC(=O)C2CCCCC2)cc1,0.4,0,59*,-4,-4
O=C(Nc1nc(-c2ccccc2)cs1)c1cccnc1,1,13,0,-3,-1
CN(C)c1ccc(CC2C(=O)Nc3ccccc32)cc1 (stereo unspecified),nt,nt,nt,5,83*
CCCNC1=C(N(C(C)=O)c2cccc(F)c2)C(=O)c2ccccc2C1=O,0.7,52*,34,19,20
N#Cc1cccc(N=Cc2c(O)ccc3ccccc23)c1,0.6,62*,36,32,16
O=C(Nc1cccn(Cc2c(Cl)cccc2Cl)c1=O)c1c(Cl)cccc1Cl,0.7,3,32,1,9
CCN(CC)CCn1c(O)c(N=O)c2ccccc21,1.1,6,-5,-10,-2
COc1ccc(CCNC(=O)c2ccc3c(SCC(=O)O)c4c(nc3c2)CCCC4)cc1OC,0.3,2,68*,6,-18
CCCCc1cc(C(=O)Cc2ccccn2)c(O)cc1O,nt,nt,nt,6,8
O=C1CC(c2ccccc2)(c2ccccc2)c2ccccc21,nt,nt,nt,2,-13
Cc1cccc(C(=O)Nc2ccc(C(=O)N/N=C/c3ccco3)cc2)c1,nt,nt,nt,0,5
O=C1NN(c2ccc(Cl)cc2)C(=O)/C1=C\c1ccc(-c2cccc(C(=O)O)c2)o1,0.5,6,53*,11,-4
Cc1ccccc1CCNC(=O)C1CCC(=O)N(CCc2cccc(F)c2)C1 (stereo unspecified),nt,nt,nt,-1,0
NS(=O)(=O)c1cnccc1Oc1cccc(Cl)c1,nt,nt,nt,-5,-11
CCCCCc1ccc(OCCOCCn2c[n+](C)c3ccccc32)c(CCCCC)c1,2*,-4,-95,3,4
CCOc1ccc(-n2c(=S)sc3c(=O)[nH]c(SCC(=O)NC(C)CC)nc32)cc1 (stereo unspecified),0.7,1,32,-6,-20
O=[N+]([O-])c1cc(/C=N/n2c(-c3ccncc3)n[nH]c2=S)ccc1Cl,0.5,12,53*,6,23
COc1ccc(-c2cc(C(=O)N3CCN(c4ccccc4O)CC3)c3ccccc3n2)cc1OC,nt,nt,nt,9,29
COc1ccc(C(=O)NCCOc2cccc(OC)c2)cc1,0.3,11,68*,-9,23
O=C1Nc2ccc(Br)cc2C1Cc1ccccc1F (stereo unspecified),nt,nt,nt,6,89*
CC(C(=O)NCC1CCCCC1)N1CCN(S(=O)(=O)c2ccccc2F)CC1 (stereo unspecified),0.9,-6,12,1,-16
CNC(=O)c1cc2c(ccc3ccccc32)o1,0.8,1,15,0,-3
O=c1cc(O)c2sc(Nc3cccc(C(F)(F)F)c3)nc2[nH]1,0.3,16,66*,22,20
CN(CC(=O)Nc1ccccc1Cl)C(=O)COC(=O)/C=C/c1cccs1,nt,nt,nt,-5,0
COc1ccc(-c2csc(NC(=S)NC(=O)c3cccs3)n2)cc1Br,nt,nt,nt,-3,-5
COC(=O)c1cc2n3ccccc3c(C)c(-c3ccccc3)c-2c1C(=O)OC,0.4,-4,57*,1,-31
